Measurements from article PMC8428381 (Journal of Virology, 2021).
Counter-ions that a name gives are not always drawn.

How the values were obtained:
[1] = tested on: SARS-CoV-2; details: by acting against TMPRSS2; cited from earlier work
[2] = biological target: plasma kallikrein (PK) (Homo sapiens, UniProt P03952); experiment: Chromogenic enzyme inhibition assay, plasma kallikrein; type: biochemical
[3] = biological target: factor XIa (FXIa) (Homo sapiens, UniProt P03951); experiment: Chromogenic enzyme inhibition assay, factor XIa; type: biochemical
Summary of the method: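 Recombinant FXIa serine protease domain expressed in Pichia pastoris X-33. 2 nM enzyme preincubated 15 min at 37°C with a range of test compound concentrations in 0.01 M HEPES, 0.15 M NaCl, pH 7.4, 0.1% BSA. Chromogenic substrate was then added at about its Km. Initial velocities were read at 405 nm, and IC50 came from a sigmoidal nonlinear fit.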

[4] = biological target: murine uPA (muPA) (Mus musculus, UniProt P06869); experiment: Chromogenic enzyme inhibition assay, murine uPA serine protease domain; type: biochemical
Summary of the method: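 Mouse uPA serine protease domain, expressed as E. coli BL21(DE3) inclusion bodies, then refolded and purified. 2 nM enzyme preincubated 15 min at 37°C with varied test compound in 0.01 M HEPES, 0.15 M NaCl, pH 7.4, 0.1% BSA. S-2444 then added at about Km. Initial velocities read at 405 nm; IC50 from a sigmoidal nonlinear regression.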

[5] = biological target: uPA (Homo sapiens, UniProt P00749, C299A/N322Q); experiment: Chromogenic enzyme inhibition assay, uPA serine protease domain; type: biochemical
Summary of the method: (§1)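 Serine protease domains (uPA, matriptase) expressed in Pichia pastoris X-33. 2 nM enzyme preincubated 15 min at 37°C with varied test compound in 0.01 M HEPES, 0.15 M NaCl, pH 7.4, 0.1% BSA. Substrate at about Km: S-2444 for uPA, S-2288 for matriptase. Initial rates read at 405 nm; IC50 from a sigmoidal nonlinear fit.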

[6] = biological target: T1, matriptase (Homo sapiens, UniProt Q9Y5Y6); experiment: Chromogenic enzyme inhibition assay, matriptase; type: biochemical
T1 sequence (Q9Y5Y6 615-854 limits assumed): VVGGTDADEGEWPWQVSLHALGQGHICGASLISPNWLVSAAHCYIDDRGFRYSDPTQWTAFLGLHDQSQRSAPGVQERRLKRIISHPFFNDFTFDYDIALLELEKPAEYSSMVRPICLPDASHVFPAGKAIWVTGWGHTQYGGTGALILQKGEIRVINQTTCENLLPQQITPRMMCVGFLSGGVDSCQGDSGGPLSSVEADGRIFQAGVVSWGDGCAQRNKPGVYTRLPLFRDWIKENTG
Summary of the method: as §1

factor XIa (FXIa), sequence (P03951 388-623 limits assumed): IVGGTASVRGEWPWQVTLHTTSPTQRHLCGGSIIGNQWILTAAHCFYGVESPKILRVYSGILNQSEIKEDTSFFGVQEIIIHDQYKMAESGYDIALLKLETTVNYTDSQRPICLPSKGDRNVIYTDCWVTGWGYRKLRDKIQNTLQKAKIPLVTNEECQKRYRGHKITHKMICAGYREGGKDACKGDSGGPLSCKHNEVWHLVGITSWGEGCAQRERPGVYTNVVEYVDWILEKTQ
plasma kallikrein (PK), sequence (P03952 391-626 limits assumed): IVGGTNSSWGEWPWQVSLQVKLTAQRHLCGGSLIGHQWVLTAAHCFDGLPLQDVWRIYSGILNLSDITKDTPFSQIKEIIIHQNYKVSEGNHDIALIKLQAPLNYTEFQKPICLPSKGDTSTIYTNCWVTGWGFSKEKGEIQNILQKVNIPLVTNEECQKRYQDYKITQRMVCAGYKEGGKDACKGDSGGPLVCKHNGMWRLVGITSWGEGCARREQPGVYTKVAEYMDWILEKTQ
murine uPA (muPA), sequence (P06869 180-426 limits assumed): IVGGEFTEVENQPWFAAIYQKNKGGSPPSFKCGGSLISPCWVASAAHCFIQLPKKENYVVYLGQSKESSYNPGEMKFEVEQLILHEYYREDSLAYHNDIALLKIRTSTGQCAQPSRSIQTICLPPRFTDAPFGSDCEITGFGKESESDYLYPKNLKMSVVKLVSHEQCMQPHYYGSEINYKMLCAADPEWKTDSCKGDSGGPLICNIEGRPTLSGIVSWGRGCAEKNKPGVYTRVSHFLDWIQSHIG

In the case of CN(C)C(=O)COC(=O)Cc1ccc(OC(=O)c2ccc(NC(=N)N)cc2)cc1 [camostat, camostat mesylate], the “SARS-CoV-2 infection of human lung cells” value [1] is listed as “inhibits SARS-CoV-2 infection of human lung cells”, the IC50 [2] is listed as 0.0104 ± 0.0027 µM and the IC50 [3] is listed as 0.0441 ± 0.0011 µM. For the same compound, the IC50 [4] was 0.1 ± 0.0419 µM, the IC50 [5] was 0.0864 ± 0.0094 µM and the IC50 [6] was 0.0211 ± 0.0035 µM.
